# Reference: ChEMBL document CHEMBL3232953, “Synthesis, characterization and anti-proliferative activity of heterocyclic hypervalent organoantimony compounds” (Eur J Med Chem, 2014)
# What was measured:
# A549 [1] = experiment: Antiproliferative activity against human A549 cells after 48 hrs by CCK-8 assay; format: functional, cell-based; conditions: A549, 48 h
# In short: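 A549 cells in RPMI1640 with 10% newborn calf serum and 1% penicillin-streptomycin at 37 °C, 5% CO2. Seeded 5 × 10³ cells/well, compounds added after 12 h from DMSO stocks diluted in medium (final DMSO < 0.1% v/v). After 48 h, CCK-8 added for 2 h and OD read at 490 nm. IC50 by Probit regression of inhibition ratio against concentration. At least three experiments.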
# A549 [2] = experiment: Antiproliferative activity against human A549 cells at 30 uM after 24 to 72 hrs by CCK-8 assay; format: functional
# In short: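 Time course in A549 cells seeded 5 × 10³ cells/well. Compounds tested at 1, 3, 10 and 30 […] for the periods shown, with final DMSO < 0.1%. Viability by CCK-8 (2 h, OD 490 nm). Mean ± S.D. of three experiments done in triplicate, one-way ANOVA against 24 h and 48 h.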
IC50 (A549 [1]) [µM],SMILES,inhibition at 30 µM (A549 [2]) [%]
> 30,Brc1ccccc1CN(Cc1ccccc1Br)C1CCCCC1,9.39
> 30,CC(C)(C)N(Cc1ccccc1Br)Cc1ccccc1Br,
> 30,Brc1ccccc1CN(Cc1ccccc1Br)c1ccccc1,
